According to ChEMBL document CHEMBL2163223, “Synthesis and evaluation of novel α-fluorinated (E)-3-((6-methylpyridin-2-yl)ethynyl)cyclohex-2-enone-O-methyl oxime (ABP688) derivatives as metabotropic glutamate receptor subtype 5 PET radiotracers” (J Med Chem, 2012):
Calls of active or inactive are those of the source. The calls are words filed in the database; no cut-off is given here.

Experiments:
[1] = target: T1, Metabotropic glutamate receptor 5 (Rattus norvegicus, UniProt P31424); assay: Displacement of [3H]-ABP688 from mGluR5 receptor in Sprague-Dawley rat brain after 45 mins by beta counting
T1 sequence (P31424 whole entry): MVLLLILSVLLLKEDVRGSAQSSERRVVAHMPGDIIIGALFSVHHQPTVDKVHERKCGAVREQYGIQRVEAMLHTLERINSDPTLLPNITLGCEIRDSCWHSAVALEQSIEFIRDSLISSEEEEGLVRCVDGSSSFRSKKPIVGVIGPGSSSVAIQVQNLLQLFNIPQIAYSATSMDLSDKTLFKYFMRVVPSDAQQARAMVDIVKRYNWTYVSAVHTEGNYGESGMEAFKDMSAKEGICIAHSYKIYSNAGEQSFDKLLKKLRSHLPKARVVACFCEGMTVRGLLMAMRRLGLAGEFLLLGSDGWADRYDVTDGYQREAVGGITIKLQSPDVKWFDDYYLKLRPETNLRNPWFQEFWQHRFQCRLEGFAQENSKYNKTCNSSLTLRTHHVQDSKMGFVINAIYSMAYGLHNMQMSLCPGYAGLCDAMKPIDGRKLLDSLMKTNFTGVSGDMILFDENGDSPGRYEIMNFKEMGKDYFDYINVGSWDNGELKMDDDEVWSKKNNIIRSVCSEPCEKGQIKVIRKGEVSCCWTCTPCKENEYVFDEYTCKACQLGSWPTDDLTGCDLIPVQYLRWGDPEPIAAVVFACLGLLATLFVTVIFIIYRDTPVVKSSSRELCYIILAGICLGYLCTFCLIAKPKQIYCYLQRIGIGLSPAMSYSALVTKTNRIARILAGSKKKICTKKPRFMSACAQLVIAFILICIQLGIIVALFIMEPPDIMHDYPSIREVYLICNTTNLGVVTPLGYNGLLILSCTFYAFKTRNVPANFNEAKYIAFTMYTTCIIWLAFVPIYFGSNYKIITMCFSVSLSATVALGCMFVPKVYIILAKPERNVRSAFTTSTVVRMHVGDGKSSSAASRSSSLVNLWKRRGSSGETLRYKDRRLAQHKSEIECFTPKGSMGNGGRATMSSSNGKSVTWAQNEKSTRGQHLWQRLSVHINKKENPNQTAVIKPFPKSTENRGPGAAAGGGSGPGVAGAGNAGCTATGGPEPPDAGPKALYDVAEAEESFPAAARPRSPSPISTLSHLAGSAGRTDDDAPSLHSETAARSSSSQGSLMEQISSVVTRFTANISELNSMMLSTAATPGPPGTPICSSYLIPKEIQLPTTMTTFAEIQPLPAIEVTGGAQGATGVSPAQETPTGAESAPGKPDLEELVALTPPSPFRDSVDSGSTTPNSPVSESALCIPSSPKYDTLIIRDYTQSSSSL
Procedure, shortened: (§1)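 0.1 mg protein incubated in triplicate at ambient temperature with 2 nM [3H]-ABP688 and competitor 10 pM–100 μM for 45 min. Nonspecific binding from 100 μM MMPEP. Filtered, β-counted.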

[2] = target: T1, Metabotropic glutamate receptor 5; assay: Binding affinity to mGluR5 receptor in Sprague-Dawley rat brain by beta counting; procedure, shortened: as §1
[3] = tested on: Plasma; assay: Metabolic stability of the compound in rat plasma at 7 to 8 MBq after 2 hrs by HPLC analysis; format: ADME, cell-free; conditions: in the assay text read “21 MBq” for “7 to 8 MBq”
Procedure, shortened: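 Radiotracer (21 MBq) incubated at 37 °C for up to 2 h in phosphate buffer (4 mM KH2PO4/Na2HPO4, 155 mM NaCl, pH 7.4) or rat plasma. Samples taken at several time points, quenched with ice-cold MeCN. Plasma samples centrifuged at 12000g for 10 min. Samples filtered; supernatants analyzed by radio-HPLC on a reversed-phase C18 column with 70% aq MeCN.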

[4] = Chemical stability in phosphate buffer at 21 MBq at pH 7.4 after 2 hrs by HPLC analysis; conditions: pH 7.4, 2 h
[5] = target: Metabotropic glutamate receptor 5 (Rattus norvegicus) (UniProt P31424); assay: Binding affinity to mGluR5 receptor in Wistar rat brain at 1 to 10 nM after 45 mins by autoradiography in presence of ABP688; conditions: tested as the 18F-labelled form
Chain of Metabotropic glutamate receptor 5 (Rattus norvegicus) (P31424 21-1203 limits assumed): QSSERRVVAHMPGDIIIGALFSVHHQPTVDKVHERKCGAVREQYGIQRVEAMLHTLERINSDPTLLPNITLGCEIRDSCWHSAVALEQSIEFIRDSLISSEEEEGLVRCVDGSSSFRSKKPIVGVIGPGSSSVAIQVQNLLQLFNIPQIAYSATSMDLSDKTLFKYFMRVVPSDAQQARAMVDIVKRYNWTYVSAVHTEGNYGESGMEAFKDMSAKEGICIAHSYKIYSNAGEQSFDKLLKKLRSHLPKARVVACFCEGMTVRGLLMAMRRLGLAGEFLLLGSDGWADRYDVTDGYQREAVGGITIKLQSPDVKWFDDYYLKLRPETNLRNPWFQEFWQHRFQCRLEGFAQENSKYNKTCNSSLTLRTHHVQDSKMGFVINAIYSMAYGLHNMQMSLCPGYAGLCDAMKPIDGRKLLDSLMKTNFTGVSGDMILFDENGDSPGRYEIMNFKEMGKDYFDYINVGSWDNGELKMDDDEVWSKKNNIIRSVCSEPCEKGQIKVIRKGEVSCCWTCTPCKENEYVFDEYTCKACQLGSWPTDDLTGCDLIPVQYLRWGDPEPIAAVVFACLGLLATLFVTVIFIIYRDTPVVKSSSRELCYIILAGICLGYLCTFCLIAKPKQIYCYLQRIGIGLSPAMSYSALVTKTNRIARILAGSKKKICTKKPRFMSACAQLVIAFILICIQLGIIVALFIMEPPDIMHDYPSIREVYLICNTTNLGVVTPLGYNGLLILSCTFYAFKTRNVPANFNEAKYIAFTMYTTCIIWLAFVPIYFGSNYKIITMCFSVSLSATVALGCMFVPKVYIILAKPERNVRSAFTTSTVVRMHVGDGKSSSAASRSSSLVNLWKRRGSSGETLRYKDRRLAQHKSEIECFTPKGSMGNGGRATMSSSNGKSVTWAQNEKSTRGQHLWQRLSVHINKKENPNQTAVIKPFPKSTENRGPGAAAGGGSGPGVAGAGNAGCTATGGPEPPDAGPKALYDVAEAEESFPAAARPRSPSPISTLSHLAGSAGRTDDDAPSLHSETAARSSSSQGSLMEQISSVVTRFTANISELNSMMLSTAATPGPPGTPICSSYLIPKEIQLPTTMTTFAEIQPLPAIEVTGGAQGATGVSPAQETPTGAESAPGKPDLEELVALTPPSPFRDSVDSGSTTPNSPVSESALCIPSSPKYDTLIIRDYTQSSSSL
Procedure, shortened: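 Horizontal brain slices (20 μm) from a male Wistar rat were thawed and preincubated on ice for 10 min in HEPES buffer with 0.1% BSA. They were then incubated with 1 or 10 nM radiotracer, alone or with 100 nM ABP688, in HEPES for 45 min at ambient temperature. Washed on ice in HEPES/0.1% BSA, then twice in HEPES (3 min each), and dipped in water.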

[6] = Lipophilicity, log D of the compound at pH 7.4 by HPLC analysis; format: physicochemical; conditions: buffer
[7] = Lipophilicity, log D of the compound at pH 7.4 using shake flask method; format: physicochemical; conditions: buffer

With `CO/N=C1/C=C(C#Cc2cccc(C)n2)CCC1F` (stereo unspecified) as the compound, how does the Ki [1] read?
Its Ki is 8.5 nM.

Which Ki [1] does the source give for `CCO/N=C1/C=C(C#Cc2cccc(C)n2)CCC1F` (stereo unspecified) here?
Its Ki is 13 nM.

With `CCO/N=C1\C=C(C#Cc2ccccn2)CCC1[18F]` (stereo unspecified) as the compound, how does the Kd [2] read?
The Kd was 70 nM.

And the Stability [3]?
Its Stability is “Stable”.

And the Stability [4]?
The Stability was “Stable”.

Which Ki [1] does the source give for `CCO/N=C1/C=C(C#Cc2ccccn2)CCC1F` (stereo unspecified) here?
Its Ki is 5.7 nM.

With `CO/N=C1/C=C(C#Cc2ccccn2)CCC1F` (stereo unspecified) as the compound, how does the Ki [1] read?
Its Ki is 3.4 nM.

Which results are given for `CCO/N=C1\C=C(C#Cc2ccccn2)CCC1F` (stereo unspecified)?
Activity [5]: Active; logD [6]: 2.1; logD [7]: 3.5; Ki [1]: 31.2 nM
